What is called IC50 is the concentration needed to halve the response being measured. What is called EC50 is the concentration needed to bring the measured effect to its halfway point. For orientation: Emax means the maximal effect, on the per cent scale that the assay sets. The solubility is the concentration that dissolves in the medium under given conditions. High values mean a readily soluble substance, low ones a poorly soluble substance. One may read the Tmax as the time at which the peak concentration occurs. The term Cmax denotes the highest concentration seen after dosing. For orientation: half-life means the time in which the quantity being followed falls by half. High values mean slow decline, low ones rapid decline. One may read the AUC(0-t) as exposure summed from dosing to a finite time, without extrapolation to infinity. A high value points to more exposure.

The target of data set [1] is T1, Cannabinoid receptor 2 (Homo sapiens, UniProt P34972). The data set can be described thus: Displacement of [3H]CP-55940 from human recombinant CB2 receptor expressed in CHO cells. It is filed as cell-based. (In general: In a radioligand displacement assay an active substance lowers the binding of a labelled ligand.)
In data set [2] the target is T2, Cannabinoid receptor 1 (Homo sapiens, UniProt P21554). In words: Displacement of [3H]CP-55940 from human recombinant CB1 receptor expressed in CHO cells. It is filed as cell-based.
The target of data set [3] is T1, Cannabinoid receptor 2. The data set can be described thus: Agonist activity at human recombinant CB2 receptor expressed in CHO cells by [35S]GTP-gamma-S binding assay. It is filed as functional, cell-based. A digest of the protocol:
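Membranes from CHO cells expressing human CB2 (5 µg/well) in Hepes buffer pH 7.4 with 100 mM NaCl, 3 mM MgCl2, 0.2% BSA, 3 µM GDP and 30 µg/mL saponin. Preincubated with compound for 30 min at 30 °C, then 0.1 nM [35S]GTPγS added for a further 30 min at 30 °C. Filtered and counted. Nonspecific binding defined with 10 µM GTPγS.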
Background: GTPγS resists hydrolysis and so accumulates on activated G proteins.

Data set [4] has as its target T1, Cannabinoid receptor 2. The data set can be described thus: Agonist activity at human recombinant CB2 receptor expressed in CHO cells by [35S]GTP-gamma-S binding assay relative to CP-55940. The class given is functional, cell-based. Put shortly:
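Membranes from CHO cells expressing human CB2 (5 µg/well) in Hepes buffer pH 7.4 with 100 mM NaCl, 3 mM MgCl2, 0.2% BSA, 3 µM GDP and 30 µg/mL saponin. Preincubated with compound for 30 min at 30 °C, then 0.1 nM [35S]GTPγS added for a further 30 min at 30 °C. Filtered and counted. Nonspecific binding defined with 10 µM GTPγS. Emax expressed relative to the maximal response to CP 55,940.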

Data set [5] deals with T2, Cannabinoid receptor 1. In words: Agonist activity at CB1 receptor. It is filed as functional.
Data set [6] deals with T1, Cannabinoid receptor 2. In words: Agonist activity at CB2 receptor. It is filed as functional. Put shortly:
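[³⁵S]GTPγS binding on membranes of CHO cells expressing human CB2. Buffer 20 mM Hepes, 100 mM NaCl, 3 mM MgCl2, 0.2% BSA, 3 µM GDP, 30 µg/mL saponin, pH 7.4. Membranes (5 µg/well) preincubated with compounds 30 min at 30 °C, then 0.1 nM [³⁵S]GTPγS added for 30 min at 30 °C. Filtration and scintillation counting; nonspecific binding with 10 µM GTPγS. EC50 derived; Emax relative to CP 55,940 maximum.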

The species entered for the next data set is Homo sapiens. In words: Selectivity for human CB2 receptor over human CB1 receptor.
Data set [7] in a line: Solubility in water at 25 degC. The class given is physicochemical. A digest of the protocol:
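Excess compound shaken in water at room temperature for 24 h, then centrifuged for 10 min at 25 °C. Supernatant diluted in 50% aqueous acetonitrile and quantified by reversed-phase HPLC with UV detection at 230 nm.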

Data set [8] addresses T1, Cannabinoid receptor 2. In words: Binding affinity to CB2 receptor.
For data set [9], the target named is T3, Cannabinoid receptor 2 (Rattus norvegicus, UniProt Q9QZN9).
T3 sequence (Q9QZN9 whole entry): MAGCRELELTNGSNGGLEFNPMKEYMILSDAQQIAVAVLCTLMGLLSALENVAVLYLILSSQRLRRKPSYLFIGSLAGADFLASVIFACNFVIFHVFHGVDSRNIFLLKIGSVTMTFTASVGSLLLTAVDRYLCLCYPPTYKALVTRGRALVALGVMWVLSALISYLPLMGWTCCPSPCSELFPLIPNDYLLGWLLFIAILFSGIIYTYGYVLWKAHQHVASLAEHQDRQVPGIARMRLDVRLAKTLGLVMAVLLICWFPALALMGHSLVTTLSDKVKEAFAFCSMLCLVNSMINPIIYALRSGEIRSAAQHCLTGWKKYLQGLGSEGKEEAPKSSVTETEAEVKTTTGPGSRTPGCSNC
In words: Displacement of [3H]CP-55940 from […] receptor in Sprague-Dawley rat spleen membrane. The class given is cell membranes. A digest of the protocol: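 Rat spleen membranes (100 µg/well) from male Sprague–Dawley rats in Tris-HCl buffer pH 7.4 with 5 mM EDTA, 5 mM MgCl2 and 0.2% BSA. Incubated with varying compound concentrations and 0.57 nM [3H]CP 55,940 at 25 °C for 120 min. Filtered and counted. Nonspecific binding defined with 2 µM CP 55,940.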

Data set [10] can be described thus: Tmax in Sprague-Dawley rat at 10 mg/kg, po. The class given is ADME, organism-based. Details: dose 10 mg/kg, route oral. Conditions: in vivo. A digest of the protocol:
(§1)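 Male Sprague–Dawley rats, 7–8 weeks old, dosed orally at 10 mg/kg. Blood taken from the tail vein and plasma stored at -80 °C. Plasma protein-precipitated with acetonitrile/methanol (9:1) containing internal standard, then quantified by LC-MS/MS (ESI, positive MRM). LLOQ 1 ng/mL. Mean ± SD of three animals.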

Data set [11] is described as follows: Plasma concentration in Sprague-Dawley rat at 10 mg/kg, po after 1.67 hrs. The class given is ADME, organism-based. Also on record: dose 10 mg/kg, route oral. Put shortly:
as §1

Data set [12] in a line: Half life in Sprague-Dawley rat at 10 mg/kg, po. As to conditions: in vivo. The class given is ADME, organism-based. Also on record: dose 10 mg/kg, route oral. Put shortly: as §1
The nature of data set [13]: AUC (0 to 8 hrs) in Sprague-Dawley rat at 10 mg/kg, po. It is filed as ADME, organism-based. Details: time < 8 hr, dose 10 mg/kg, route oral. Conditions: plasma.
Data set [14] can be described thus: Metabolic stability in human liver microsomes after 15 mins. Conditions: read-out: Stability. The class given is ADME, Microsome. Put shortly:
(§2)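 Compound at 5 µM final incubated for 15 min at 37 °C with human or rat liver microsomes (1.0 mg protein/mL) in phosphate buffer with KCl, pH 7.4, plus an NADPH-generating system. Stopped with DMSO, centrifuged, and the remaining compound measured by LC-MS/MS. Run in triplicate.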

Data set [15] can be described thus: Metabolic stability in Sprague-Dawley rat liver microsomes after 15 mins. The class given is ADME, Microsome. Conditions: read-out: Stability. A digest of the protocol:
as §2

The test system of data set [16] is Rattus norvegicus. In words: Reversal of mechanical hyperalgesia in Wistar rat at 10 mg/kg, po after 1 hr by Randall-Selitto test. It is filed as functional, organism-based. Also on record: dose 10 mg/kg. Put shortly: (§3)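 Male Wistar rats (200–220 g) given 0.1 mL of 20% yeast suspension into the right hind paw plantar surface. Control paw-withdrawal threshold read by algesiometer 2 h after yeast, then compound given orally in 5% gum arabic vehicle. Threshold re-read at 1 and 3 h. Result expressed as %MPE. Seven rats per group; Dunnett's test versus vehicle.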

For data set [17], the system named is Rattus norvegicus. In words: Reversal of mechanical hyperalgesia in Wistar rat at 30mg/kg, po after 1 hr by Randall-Selitto test. The class given is functional, organism-based. A digest of the protocol:
as §3

The target in data set [18] is T2, Cannabinoid receptor 1. The data set can be described thus: Binding affinity to CB1 receptor.

Converted amounts (≈) assume the structure as drawn. The source made the active and inactive calls.

T2 sequence (P21554 whole entry): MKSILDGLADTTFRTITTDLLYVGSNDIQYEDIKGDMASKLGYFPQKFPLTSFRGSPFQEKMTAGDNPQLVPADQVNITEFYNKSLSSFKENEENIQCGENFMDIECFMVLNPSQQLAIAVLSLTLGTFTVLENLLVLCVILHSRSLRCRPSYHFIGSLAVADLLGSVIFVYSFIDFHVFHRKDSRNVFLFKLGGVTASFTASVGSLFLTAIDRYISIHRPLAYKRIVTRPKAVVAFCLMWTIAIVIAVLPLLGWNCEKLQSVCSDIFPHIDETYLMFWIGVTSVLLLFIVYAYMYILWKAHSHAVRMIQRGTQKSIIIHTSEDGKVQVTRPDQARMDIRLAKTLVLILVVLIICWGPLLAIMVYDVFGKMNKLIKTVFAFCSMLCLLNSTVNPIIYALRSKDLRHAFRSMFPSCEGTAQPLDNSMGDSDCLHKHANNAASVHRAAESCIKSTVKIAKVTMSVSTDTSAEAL
T1 sequence (P34972 whole entry): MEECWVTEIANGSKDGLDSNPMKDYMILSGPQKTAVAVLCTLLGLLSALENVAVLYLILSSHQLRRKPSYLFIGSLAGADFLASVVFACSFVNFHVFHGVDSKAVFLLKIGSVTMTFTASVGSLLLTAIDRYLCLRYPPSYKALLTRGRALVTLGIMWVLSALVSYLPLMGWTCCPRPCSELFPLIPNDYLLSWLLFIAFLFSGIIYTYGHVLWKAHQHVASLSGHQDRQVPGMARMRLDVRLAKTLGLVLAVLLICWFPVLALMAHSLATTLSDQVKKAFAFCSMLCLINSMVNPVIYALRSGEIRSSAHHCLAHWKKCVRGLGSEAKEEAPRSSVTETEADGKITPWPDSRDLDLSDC

On to `Cn1c(C(C)(C)C)c/c(=N\C(=O)c2cc(C(F)(F)F)ccc2F)n1CC1CC1`, for which the 50% inhibitory concentration (IC50) on Cannabinoid receptor 2 [1] stood at 23 nM; at Cannabinoid receptor 1 [2] it was 3700 nM. Further, on Cannabinoid receptor 2 [3], the concentration for a half-maximal effect (EC50) is 8.8 nM. The Emax on Cannabinoid receptor 2 [4] came out at 90%.
With `O=C(NCC1CCOCC1)c1cnc(Nc2ccc(Cl)cc2Cl)nc1C(F)(F)F` [GW842166X], the half-maximal effective concentration (EC50) on Cannabinoid receptor 1 [5] was above 30000 nM; at Cannabinoid receptor 2 [6], 50 nM.
On to `Cn1c(C(C)(C)C)c/c(=N\C(=O)c2cccc(C(F)(F)F)c2Cl)n1CC1CC1`, for which the figures for the IC50 on Cannabinoid receptor 2 [1] and at Cannabinoid receptor 1 [2] were 3.7 nM and 2200 nM, respectively. In addition, at Cannabinoid receptor 2 [3], the concentration giving a half-maximal response (EC50) was 1.5 nM. Besides, the maximal response (Emax) at Cannabinoid receptor 2 [4] was found to be 82%.
Turning to `CC(C)(C)c1c/c(=N\C(=O)c2cccc(C(F)(F)F)c2)n(CC2CC2)o1`, on Cannabinoid receptor 2 [1], the 50% inhibitory concentration (IC50) was determined as 46 nM.
For `CC(C)(C)c1c/c(=N\C(=O)c2cccc(C(F)(F)F)c2)n(CC2CC2)s1`, the half-maximal inhibitory concentration (IC50) at Cannabinoid receptor 2 [1] was 9.5 nM.
Regarding `Cc1c(C(C)(C)C)s/c(=N\C(=O)c2cccc(C(F)(F)F)c2)n1CC1CC1`, the Ratio IC50 in the data set filed under Homo sapiens came to 270. Further, the solubility in [7] was below 0.1 µg/mL.
Turning to `CC1(C)C(C(=O)c2cn(CCN3CCOCC3)c3ccccc23)C1(C)C`, the concentration for half-maximal inhibition (IC50) on Cannabinoid receptor 2 [8] amounted to 0.77 nM.
Turning to `Cn1c(C(C)(C)C)c/c(=N\C(=O)c2cccc(C(F)(F)F)c2F)n1CC1CC1`, the IC50 on Cannabinoid receptor 2 [1] came to 2.9 nM; on Cannabinoid receptor 1 [2], 4000 nM; on Cannabinoid receptor 2 [9], 1.4 nM. Also, the EC50 at Cannabinoid receptor 2 [3] came to 1.8 nM. Moreover, the Emax on Cannabinoid receptor 2 [4] is 85%. Further, the Tmax in data set [10] turned out to be 1.67 h. Moreover, the concentration in data set [11] peaked (Cmax) at 545 ng/mL. This molecule showed a half-life in data set [12] of 2.47 h. In data set [13], this molecule returned an area under the curve AUC(0-t) at 8 h of 2160 ng·h/mL. Further, the Ratio IC50 in the data set listed under Homo sapiens was 1400. The molecule also came in with a solubility in data set [7] of 59 µg/mL (≈ 148 µM). Further, the remaining at 0.25 h is 92% in data set [14] and 86% in data set [15]. The outcome with Rattus norvegicus [16] and in the data set on Rattus norvegicus [17] was Active.
As to `Cc1c(C(C)C)o/c(=N\C(=O)c2cccc(C(F)(F)F)c2)n1CC1CC1`, the 50% inhibitory concentration (IC50) at Cannabinoid receptor 2 [1] worked out at 24 nM.
For `Cn1c(C(C)(C)C)c/c(=N\C(=O)c2cccc(C(F)(F)F)c2)n1CC1CC1`, at Cannabinoid receptor 2 [1], the IC50 is 51 nM.
Take `CN1CCCCC1Cn1cc(C(=O)c2cc([N+](=O)[O-])ccc2I)c2ccccc21` (stereo not given): the IC50 is 280 nM on Cannabinoid receptor 1 [18] and 3.4 nM on Cannabinoid receptor 2 [8].
`Cc1c(C(=O)/N=c2\cc(C(C)(C)C)n(C)n2CC2CC2)cccc1C(F)(F)F`: the IC50 at Cannabinoid receptor 2 [1] was determined as 11 nM; at Cannabinoid receptor 1 [2], 1300 nM. In addition, the EC50 at Cannabinoid receptor 2 [3] came out at 4.4 nM. Besides, on Cannabinoid receptor 2 [4], the Emax turned out to be 73%.
Consider `Cn1c(C(C)(C)C)c/c(=N\C(=O)c2cccc(C(F)(F)F)c2F)n1CC1CCC1`, for which the concentration for half-maximal inhibition (IC50) at Cannabinoid receptor 2 [1] came to 1.7 nM; on Cannabinoid receptor 1 [2], 940 nM. At Cannabinoid receptor 2 [3], the EC50 was 0.32 nM. Besides, the maximum response (Emax) at Cannabinoid receptor 2 [4] turned out to be 96%.
For `CC(C)OCCn1/c(=N/C(=O)c2cccc(C(F)(F)F)c2F)cc(C(C)(C)C)n1C`, the IC50 was determined as 2.6 nM on Cannabinoid receptor 2 [1] and 760 nM at Cannabinoid receptor 1 [2]. The EC50 at Cannabinoid receptor 2 [3] turned out to be 0.85 nM. Also, at Cannabinoid receptor 2 [4], the maximum response (Emax) was found to be 76%.
`CC(C)(C)c1nn(CC2CC2)/c(=N/C(=O)c2cccc(C(F)(F)F)c2)s1`: the IC50 on Cannabinoid receptor 2 [1] turned out to be 300 nM.
`Cc1ccc(C(F)(F)F)cc1C(=O)/N=c1\cc(C(C)(C)C)n(C)n1CC1CC1`: the IC50 at Cannabinoid receptor 2 [1] was 88 nM.
For the molecule `CCOCCn1/c(=N/C(=O)c2cccc(C(F)(F)F)c2F)cc(C(C)(C)C)n1C`, the figures for the IC50 on Cannabinoid receptor 2 [1] and on Cannabinoid receptor 1 [2] were 3.7 nM and 870 nM, respectively. In addition, the concentration giving a half-maximal response (EC50) at Cannabinoid receptor 2 [3] turned out to be 1.1 nM. In addition, the maximal response (Emax) on Cannabinoid receptor 2 [4] is 82%.
For `Cn1c(C(C)(C)C)c/c(=N\C(=O)c2cccc(C(F)(F)F)c2F)n1CC1CCCC1`, on Cannabinoid receptor 1 [2], the half-maximal inhibitory concentration (IC50) stood at 810 nM. On Cannabinoid receptor 2 [3], the EC50 was 0.79 nM. Moreover, on Cannabinoid receptor 2 [4], the Emax is 67%.
